Laboratory results as given in ChEMBL document CHEMBL3232908, “Guanacastane diterpenoids from the plant endophytic fungus Cercospora sp” (J Nat Prod, 2014).
The source made the active and inactive calls. The calls are words filed in the database; no cut-off is given here.

Tests used:
HeLa [1] = assay: Cytotoxicity against human HeLa cells after 48 hrs by MTS assay; type: functional, cell-based
Summary of the method: (§1)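 Cells seeded at 2−5 × 10^3 per well by growth rate and allowed to attach overnight. Medium then replaced with medium holding test compound or 0.1% DMSO, made by serial dilution of 100 mM DMSO stocks. Incubated 48 h at 37 °C in humidified 5% CO2. MTS added, 90 min at 37 °C in the dark, absorbance read at 490 nm. Run in triplicate.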

[2] = Cytotoxicity against human T24 cells after 48 hrs by MTS assay; type: functional, cell-based; details: T-24, 48 h; summary of the method: as §1
HCT-116 [3] = assay: Induction of autophagy in human HCT116 cells transfected with plasmid expressing GFP-LC3 at 10 uM by DAPI staining based fluorescence microscopy; type: functional, cell-based
Summary of the method: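 HCT116 cells transfected with a GFP-LC3 plasmid. Transfection was 12 h by the legend and 24 h by the methods. Cells then incubated at 37 °C in RPMI-1640 with test compound or 1/1000 DMSO, fixed and stained with DAPI. GFP-LC3 puncta imaged by confocal fluorescence microscopy.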

HCT-116 [4] = assay: Induction of autophagy in human HCT116 cells assessed as increase in ratio of LC3-II to actin expression at 2.5 uM after 2 hrs by Western blot analysis relative to control; type: functional
Summary of the method: (§2)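 HCT116 colon carcinoma cells were grown in RPMI-1640 with fetal bovine serum and antibiotics, split overnight to 50% confluence, then dosed. Cells were lysed in 50 mM Tris-HCl pH 7.4, 2 mM EDTA, 2 mM EGTA, 1 mM DTT, 1% Triton X-100 and protease inhibitors. SDS-PAGE and PVDF blot used polyclonal anti-LC3, anti-actin and ECL. LC3-II/actin was measured by densitometry, representative of three experiments.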

A549 [5] = assay: Cytotoxicity against human A549 cells after 48 hrs by MTS assay; type: functional, cell-based; details: A549, 48 h; summary of the method: as §1
HCT-116 [6] = assay: Induction of autophagy in human HCT116 cells assessed as accrual of membrane vacuoles and autophagosome-like structure with double-membrane sturctures formation at 10 uM after 2 hrs by electron microscopy; type: functional, cell-based
Summary of the method: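 HCT116 cells in RPMI-1640 treated 2 h. Cells washed three times with PBS, trypsinized and pelleted. Pellets fixed overnight in 4% paraformaldehyde at 4 °C, postfixed 1 h at room temperature in 1% OsO4 in cacodylate buffer, dehydrated stepwise in ethanol, rinsed in propylene oxide and embedded in Spurr resin. Thin sections examined by transmission electron microscopy.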

HCT-116 [7] = assay: Cytotoxicity against human HCT116 cells after 48 hrs by MTS assay; type: functional, cell-based; details: HCT-116, 48 h; summary of the method: as §1
MCF7 [8] = assay: Cytotoxicity against human MCF7 cells after 48 hrs by MTS assay; type: functional, cell-based; details: MCF7, 48 h; summary of the method: as §1
HCT-116 [9] = assay: Induction of autophagy in human HCT116 cells assessed as increase in ratio of LC3-II to actin expression at 10 uM after 2 hrs by Western blot analysis relative to control; type: functional; summary of the method: as §2
HCT-116 [10] = assay: Induction of autophagy in human HCT116 cells assessed as increase in ratio of LC3-II to actin expression at 5 uM after 2 hrs by Western blot analysis relative to control; type: functional; summary of the method: as §2
T-24 = assay: Cytotoxicity against human T24 cells at 50 uM after 48 hrs by MTS assay; type: functional, cell-based; summary of the method: as §1
A549 [11] = assay: Cytotoxicity against human A549 cells at 50 uM after 48 hrs by MTS assay; type: functional, cell-based; summary of the method: as §1
HCT-116 [12] = assay: Cytotoxicity against human HCT116 cells at 50 uM after 48 hrs by MTS assay; type: functional, cell-based; summary of the method: as §1
MCF7 [13] = assay: Cytotoxicity against human MCF7 cells at 50 uM after 48 hrs by MTS assay; type: functional, cell-based; summary of the method: as §1
HeLa [14] = assay: Cytotoxicity against human HeLa cells at 50 uM after 48 hrs by MTS assay; type: functional, cell-based; summary of the method: as §1

## CC(C)C1=C(O)C(=O)C2=CC3=C(CCC4=C5CC6=C(O)C(=O)[C@H](C(C)C)[C@@]6(C)CC[C@]5(C)C[C@@H](O)C4=O)C(=O)[C@H](O)C[C@@]3(C)CC[C@@]21C
HeLa [1]
  IC50: 19.3 µM
[2]
  IC50: 8.16 µM
HCT-116 [3]
  Activity: Active
HCT-116 [4]
  Ratio: 1.2
A549 [5]
  IC50: 29.7 µM
HCT-116 [6]
  Activity: Active
HCT-116 [7]
  IC50: 21.3 µM
MCF7 [8]
  IC50: 46.1 µM
HCT-116 [9]
  Ratio: 1.4
HCT-116 [10]
  Ratio: 1.3

## CC(C)C1=C(O)C(=O)C2=CC3=C(CO)C(=O)[C@H](O)C[C@@]3(C)CC[C@@]21C
T-24
  Activity: inactive
A549 [11]
  Activity: inactive
HCT-116 [12]
  Activity: inactive
MCF7 [13]
  Activity: inactive
HeLa [14]
  Activity: inactive

## CC(C)C1=C(O)C(=O)C2=CC3=C(CCC4=C5C=C6C(=O)C(O)=C(C(C)C)[C@@]6(C)CC[C@]5(C)C[C@@H](O)C4=O)C(=O)[C@H](O)C[C@@]3(C)CC[C@@]21C
T-24
  Activity: inactive
A549 [11]
  Activity: inactive
HCT-116 [12]
  Activity: inactive
MCF7 [13]
  Activity: inactive
HeLa [14]
  Activity: inactive

## C[C@H](CO)[C@H]1CC(=O)[C@@H]2[C@H]3OCC4=C3[C@@](C)(CCC4=O)CC[C@]12C
T-24
  Activity: inactive
A549 [11]
  Activity: inactive
HCT-116 [12]
  Activity: inactive
MCF7 [13]
  Activity: inactive
HeLa [14]
  Activity: inactive

## CC(C)[C@H]1CC(=O)C2=CC3=C(CO)C(=O)C(O)=C[C@@]3(C)CC[C@@]21C
T-24
  Activity: inactive
A549 [11]
  Activity: inactive
HCT-116 [12]
  Activity: inactive
MCF7 [13]
  Activity: inactive
HeLa [14]
  Activity: inactive

## CC1=C2C=C3C(=O)C(O)=C([C@H](C)CO)[C@@]3(C)CC[C@]2(C)C[C@@H](O)C1=O
T-24
  Activity: inactive
A549 [11]
  Activity: inactive
HCT-116 [12]
  Activity: inactive
MCF7 [13]
  Activity: inactive
HeLa [14]
  Activity: inactive
